Source: ChEMBL document CHEMBL1149101, “New antibacterial agents derived from the DNA gyrase inhibitor cyclothialidine” (J Med Chem, 2004)
In brackets after ≈: the same amount, converted by molar mass.

How the values were obtained:
[1] = molecular target: DNA gyrase (Escherichia coli) (UniProt P0AES6+P0AES4)
Micrococcus luteus = experiment: Minimum inhibitory concentration against Micrococcus luteus ATCC 8340; assay type: functional
Method in brief: (§1)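 Agar dilution per NCCLS in BB2 agar + 1% Isovitalex + 7.5% sheep blood + menadione, compound added to melted medium at 50 °C. About 10⁴ CFU/spot from diluted overnight cultures, multipoint-inoculated.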

Staphylococcus aureus [2] = experiment: Minimum inhibitory concentration against Staphylococcus aureus 887; assay type: functional
Method in brief: as §1

Neisseria meningitidis = experiment: Minimum inhibitory concentration against Neisseria meningitides 69480; assay type: functional
Method in brief: as §1

Staphylococcus aureus [3] = experiment: Minimum inhibitory concentration against Staphylococcus aureus ATCC 25923; assay type: functional
Method in brief: (§2)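 NCCLS agar dilution on Mueller–Hinton agar, compound incorporated into melted medium at 50 °C. Inoculum about 10⁴ CFU/spot from diluted overnight cultures, multipoint-applied.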

Staphylococcus aureus [4] = experiment: Minimum inhibitory concentration against Staphylococcus aureus Smith; assay type: functional
Method in brief: as §2

Streptococcus pyogenes = experiment: Minimum inhibitory concentration against Streptococcus pyogenes b15
Enterococcus faecalis = experiment: Minimum inhibitory concentration against Enterococcus faecalis 6; assay type: functional
Method in brief: as §2

[5] = test system: Staphylococcus epidermidis; experiment: Minimum inhibitory concentration against Staphylococcus epidermidis 16/2; assay type: functional
Method in brief: as §2

[6] = test system: Stenotrophomonas maltophilia; experiment: Minimum inhibitory concentration against Xanthomonas maltophilia AC739; assay type: functional
Method in brief: as §2

Escherichia coli = experiment: Minimum inhibitory concentration against Escherichia coli 25922; assay type: functional
Method in brief: as §2

Staphylococcus aureus [7] = experiment: In vivo effective dose was determined in septicaemic mice (Staphylococcus aureus Smith) when administration iv; assay type: functional
Method in brief: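 Compound given iv as a gelatine microsuspension at 1 and 3 h post-challenge, 5 mice per group. ED50 (mg/kg) from day-4 survival by probit analysis.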

[8] = Range for minimum inhibitory concentration against Staphylococcus aureus; 0.5->[…]; assay type: functional
Staphylococcus aureus [9] = experiment: Minimum inhibitory concentration against Staphylococcus aureus; assay type: functional
[10] = Staphylococcus aureus, ATCC 25923, read-out: MIC
[11] = Staphylococcus aureus, read-out: MIC
[12] = Streptococcus pyogenes, read-out: MIC

COC(=O)[C@@H]1CSCc2c(O)cc(O)c(C)c2C(=O)OCC(NC(=O)[C@H]2C(O)CCN2C(=O)OC(C)(C)C)C(=O)N1 (some centres not stated)
MNEC [1]: 1 µg/mL | MIC (Micrococcus luteus): 128 µg/mL (≈ 214 µM) | MIC (Staphylococcus aureus [2]): > 64 µg/mL

COC(=O)[C@@H]1CSCc2c(O)cc(O)c(C)c2C(=O)OC[C@@H](NC(=O)OC(C)(C)C)C(=O)N1
MIC (Neisseria meningitidis): 32 µg/mL (≈ 66 µM) | MNEC [1]: 1 µg/mL | MIC (Micrococcus luteus): 128 µg/mL (≈ 264 µM)

COC(=O)[C@@H]1CSCc2c(O)cc(OC)c(C)c2C(=O)OCCC/C(S)=N/1
MIC (Staphylococcus aureus [3]; [10]): 4 µg/mL (≈ 9.67 µM) | MIC (Staphylococcus aureus [4]; [11]): 2 µg/mL (≈ 4.84 µM) | MNEC [1]: 0.4 µg/mL

COC(=O)c1c(C)c(OC)cc(O)c1CSC[C@H](/N=C(/C)S)C(=O)OC
MIC (Staphylococcus aureus [3]; [10]): 16 µg/mL (≈ 39.8 µM) | MIC (Staphylococcus aureus [4]; [11]): 8 µg/mL (≈ 19.9 µM) | MNEC [1]: 0.2 µg/mL

COC(=O)[C@@H]1CSCc2c(O)cc(O)cc2C(=O)OCC(NC(=O)OC(C)(C)C)C(=O)N1 (some centres not stated)
MIC (Neisseria meningitidis): 128 µg/mL (≈ 272 µM) | MNEC [1]: 0.5 µg/mL | MIC (Micrococcus luteus): 128 µg/mL (≈ 272 µM)

COC(=O)[C@@H]1CSCc2c(O)cccc2C(=O)OCC(NC(=O)OC(C)(C)C)C(=O)N1 (some centres not stated)
MNEC [1]: > 1 µg/mL | MIC (Micrococcus luteus): > 128 µg/mL

COC(=O)[C@@H]1CSCc2c(O)cc(O)c(C)c2C(=O)OC[C@H](N)C(=O)N1
MNEC [1]: 1 µg/mL | MIC (Micrococcus luteus): > 64 µg/mL | MIC (Staphylococcus aureus [2]): > 64 µg/mL

COc1cc(O)c2c(c1C)C(=O)OC[C@H](NC(=O)OC(C)(C)C)C(=O)N[C@H](C(=O)O)CSC2
MIC (Streptococcus pyogenes; [12]): > 64 µg/mL | MNEC [1]: 10 µg/mL | MIC (Micrococcus luteus): > 64 µg/mL | MIC (Staphylococcus aureus [2]): > 64 µg/mL

COC(=O)[C@@H]1CSCc2ccc(O)c(C)c2C(=O)OCC(NC(=O)OC(C)(C)C)C(=O)N1 (some centres not stated)
MNEC [1]: > 100 µg/mL | MIC (Micrococcus luteus): > 128 µg/mL

COC(=O)[C@@H]1CSCc2c(O)cc(OC)c(C)c2C(=O)OC[C@@H](C)C(=O)N1
MIC (Streptococcus pyogenes; [12]): > 64 µg/mL | MIC (Neisseria meningitidis): 64 µg/mL (≈ 161 µM) | MNEC [1]: 4 µg/mL | MIC (Micrococcus luteus): 64 µg/mL (≈ 161 µM) | MIC (Staphylococcus aureus [2]): > 64 µg/mL

COC(=O)c1c(C)c(OC)cc(O)c1CSC[C@H](NC(C)=O)C(=O)OC
MIC (Staphylococcus aureus [3]; [10]): > 64 µg/mL | MIC (Staphylococcus aureus [4]; [11]): > 64 µg/mL | MNEC [1]: 2 µg/mL

COC(=O)[C@@H]1CSCc2c(O)cc(OC)c(C)c2C(=O)OCCCC/C(S)=N/1
MIC (Enterococcus faecalis): 1 µg/mL (≈ 2.34 µM) | MIC (Streptococcus pyogenes; [12]): 1 µg/mL (≈ 2.34 µM) | MIC (Staphylococcus aureus [3]): 0.5 µg/mL (≈ 1.17 µM) | MIC (Staphylococcus aureus [3]; [10]): 0.5 µg/mL (≈ 1.17 µM) | MIC [5]: < 0.12 µg/mL | MIC (Staphylococcus aureus [4]): 0.25 µg/mL (≈ 0.585 µM) | MIC (Staphylococcus aureus [4]; [11]): 0.25 µg/mL (≈ 0.585 µM) | MNEC [1]: 0.01 µg/mL | MIC [6]: 8 µg/mL (≈ 18.7 µM) | MIC (Escherichia coli): > 64 µg/mL

COC(=O)[C@@H]1CSCc2c(O)ccc(C)c2C(=O)OCC(NC(=O)OC(C)(C)C)C(=O)N1 (some centres not stated)
MNEC [1]: 1 µg/mL | MIC (Micrococcus luteus): 32 µg/mL (≈ 68.3 µM)

COc1cc(O)c2c(c1C)C(=O)O[C@H](CO)C/C(S)=N/[C@H](c1nc(C)no1)CSC2
MNEC [1]: 0.01 µg/mL

COC(=O)[C@@H]1CSCc2c(O)cc(OC)c(C)c2C(=O)OCC(NC(=O)OC(C)(C)C)C(=O)N1 (some centres not stated)
MIC (Enterococcus faecalis): 64 µg/mL (≈ 128 µM) | MIC (Streptococcus pyogenes): 64 µg/mL (≈ 128 µM) | MIC (Streptococcus pyogenes; [12]): 64 µg/mL (≈ 128 µM) | MIC (Neisseria meningitidis): 16 µg/mL (≈ 32.1 µM) | MIC (Staphylococcus aureus [3]; [10]): > 64 µg/mL | MIC [5]: 64 µg/mL (≈ 128 µM) | MIC (Staphylococcus aureus [4]; [11]): 128 µg/mL (≈ 257 µM) | MNEC [1]: 0.2 µg/mL | MIC (Micrococcus luteus): 16 µg/mL (≈ 32.1 µM) | MIC (Staphylococcus aureus [2]): 64 µg/mL (≈ 128 µM) | MIC [6]: > 64 µg/mL | MIC (Escherichia coli): > 64 µg/mL

COC(=O)[C@@H]1CSCc2c(O)cc(O)c(C)c2C(=O)OC[C@H](NC(C)=O)C(=O)N1
MIC (Streptococcus pyogenes; [12]): > 64 µg/mL | MIC (Neisseria meningitidis): 32 µg/mL (≈ 75 µM) | MNEC [1]: 0.4 µg/mL | MIC (Micrococcus luteus): 128 µg/mL (≈ 300 µM) | MIC (Staphylococcus aureus [2]): > 64 µg/mL

Cc1c(O)cc(O)c2c1C(=O)OCC(NC(=O)OC(C)(C)C)C(=O)NCCSC2 (configuration not stated)
MNEC [1]: 1 µg/mL | MIC (Micrococcus luteus): 32 µg/mL (≈ 75 µM)

COC(=O)[C@@H]1CSCc2c(O)cc(OC)c(C)c2C(=O)OCC(=O)N1
MIC (Staphylococcus aureus [3]; [10]): > 64 µg/mL | MIC (Staphylococcus aureus [4]; [11]): > 64 µg/mL | MNEC [1]: > 1 µg/mL

COC(=O)[C@@H]1CSCc2cccc(C)c2C(=O)OCC(NC(=O)OC(C)(C)C)C(=O)N1 (some centres not stated)
MNEC [1]: > 1 µg/mL

COc1cc(O)c2c(c1C)C(=O)O[C@H](CO)CCC/C(S)=N/[C@H](c1nc(C)no1)CSC2
MIC (Enterococcus faecalis): 0.5 µg/mL (≈ 1.04 µM) | ED50 (Staphylococcus aureus [7]): 8.5 mg/kg | MIC (Streptococcus pyogenes; [12]): 0.5 µg/mL (≈ 1.04 µM) | MIC (Staphylococcus aureus [3]; [10]): 0.5 µg/mL (≈ 1.04 µM) | MIC [5]: < 0.12 µg/mL | MIC (Staphylococcus aureus [4]; [11]): 0.5 µg/mL (≈ 1.04 µM) | MNEC [1]: 0.005 µg/mL | MIC [6]: 4 µg/mL (≈ 8.31 µM) | MIC (Escherichia coli): > 64 µg/mL

COC(=O)[C@@H]1CSCc2ccccc2C(=O)OCC(NC(=O)OC(C)(C)C)C(=O)N1 (some centres not stated)
MNEC [1]: > 1 µg/mL

COC(=O)[C@@H]1CSCc2c(O)cc(OC)c(C)c2C(=O)OCCCCCCC(=O)N1
MIC (Staphylococcus aureus [3]; [10]): > 64 µg/mL | MIC (Staphylococcus aureus [4]; [11]): > 64 µg/mL | MNEC [1]: > 1 µg/mL

CC[C@H]1OC(=O)[C@H](C)[C@@H](O[C@H]2C[C@@](C)(OC)[C@@H](O)[C@H](C)O2)[C@H](C)[C@@H](O[C@@H]2O[C@H](C)C[C@H](N(C)C)[C@H]2O)[C@](C)(O)C[C@@H](C)C(=O)[C@H](C)[C@@H](O)[C@]1(C)O [ERYTHROMYCIN]
Range [8]: 16 µg/mL | MIC50 (Staphylococcus aureus [9]): > 16 µg/mL | MIC90 (Staphylococcus aureus [9]): > 16 µg/mL

COc1cc(O)c2c(c1C)C(=O)O[C@H](CO)CC/C(S)=N/[C@H](c1nc(C)no1)CSC2
MNEC [1]: 0.01 µg/mL
